Assay results: ChEMBL document CHEMBL4825692, “Benzofuranyl-2-imidazoles as imidazoline I2 receptor ligands for Alzheimer's disease” (Eur J Med Chem, 2021)
Activity calls are given as the source filed them. No cut-off for these calls is given here.

Columns and labels:
[1] = Displacement of [3H]2-BFI from imidazoline I2 receptor high affinity site in post-mortem human brain frontal cortex membrane two site model measured after 45 mins by liquid scintillation counting spectrometry
[2] = Stability in mouse plasma assessed as compound remaining after 6 hrs; assay type: ADME, cell-free; settings: read-out: Stabilty
[3] = Solubility of compound at pH 4.61; assay type: physicochemical; settings: buffer
Procedure, shortened: (§1)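 Solubility was measured at pH 1.13, 4.61 and 6.97, simulating gastric and intestinal fluids, and classed by European Pharmacopoeia terms.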

[4] = species: Rattus norvegicus; assay: Displacement of [3H]idazoxan from imidazoline I2 receptor in rat brain cerebral cortex membrane assessed as occupancy at high affinity site measured after 30 mins by liquid scintillation counting spectrometry
[5] = test system: Mus musculus; assay: Antialzheimer activity in 5xFAD transgenic Alzheimer disease mouse model assessed as decrease in heme oxygenase 1 expression at 1 mg/kg/day by Western blot analysis
[6] = species: Homo sapiens; assay: Selectivity index, ratio of pKi for displacement of [3H]2-BFI from imidazoline I2 receptor in post-mortem human brain frontal cortex membrane to pKi for displacement of [3H]-RX821002 from adrenergic alpha 2 receptor in post-mortem human brain frontal cortex membrane; assay type: cell membranes
[7] = Stability in human plasma assessed as compound remaining after 2 hrs; assay type: ADME, cell-free; settings: read-out: Stabilty
Procedure, shortened: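 Pooled human plasma from healthy donors, sampled at 0, 1, 2 and 6 h, reported as percentage of parent remaining.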

[8] = Solubility of compound at pH 1.13; assay type: physicochemical; settings: buffer
Procedure, shortened: as §1

[9] = Displacement of [3H]idazoxan from imidazoline I2 receptor high affinity site in rat brain cerebral cortex membrane measured after 30 mins by liquid scintillation counting spectrometry
[10] = Microsomal stability in human liver microsomes assessed as parent compound remaining after 60 mins; assay type: ADME, Microsome; settings: read-out: Stabilty
Procedure, shortened: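 Human and mouse microsomes, incubation for 60 min, with percentage of parent compound remaining reported.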

[11] = target: T1, Adrenergic receptor alpha-2 (Homo sapiens, UniProt P08913+P18825+P18089); assay: Displacement of [3H]-RX821002 from adrenergic alpha 2 receptor in post-mortem human brain frontal cortex membrane measured after 30 mins by liquid scintillation counting spectrometry; assay type: cell membranes
T1 sequence (P08913 whole entry): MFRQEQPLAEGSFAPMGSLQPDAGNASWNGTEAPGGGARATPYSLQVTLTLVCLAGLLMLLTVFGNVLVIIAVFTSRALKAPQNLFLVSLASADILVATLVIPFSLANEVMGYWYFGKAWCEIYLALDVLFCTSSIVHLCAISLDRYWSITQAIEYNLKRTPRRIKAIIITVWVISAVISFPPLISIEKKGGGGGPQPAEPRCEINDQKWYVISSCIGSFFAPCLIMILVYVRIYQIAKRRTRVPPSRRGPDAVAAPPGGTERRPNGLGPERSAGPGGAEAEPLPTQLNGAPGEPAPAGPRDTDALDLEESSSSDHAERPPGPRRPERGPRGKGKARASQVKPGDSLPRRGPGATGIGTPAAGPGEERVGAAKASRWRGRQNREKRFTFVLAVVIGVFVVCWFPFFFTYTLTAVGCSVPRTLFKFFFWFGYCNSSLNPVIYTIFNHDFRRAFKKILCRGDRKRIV
T1 sequence (P18825 whole entry): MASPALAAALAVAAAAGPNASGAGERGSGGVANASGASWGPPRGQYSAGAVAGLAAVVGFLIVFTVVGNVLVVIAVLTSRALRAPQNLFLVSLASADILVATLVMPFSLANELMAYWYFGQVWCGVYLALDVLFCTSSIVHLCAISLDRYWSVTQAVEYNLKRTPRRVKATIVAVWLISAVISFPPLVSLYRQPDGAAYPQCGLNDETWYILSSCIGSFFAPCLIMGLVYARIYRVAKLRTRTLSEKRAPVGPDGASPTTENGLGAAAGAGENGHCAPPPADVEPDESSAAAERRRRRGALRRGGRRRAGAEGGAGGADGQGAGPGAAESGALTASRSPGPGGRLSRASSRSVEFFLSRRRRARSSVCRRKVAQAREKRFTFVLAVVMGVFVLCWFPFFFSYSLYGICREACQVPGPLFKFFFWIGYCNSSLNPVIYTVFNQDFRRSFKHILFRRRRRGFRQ
T1 sequence (P18089 whole entry): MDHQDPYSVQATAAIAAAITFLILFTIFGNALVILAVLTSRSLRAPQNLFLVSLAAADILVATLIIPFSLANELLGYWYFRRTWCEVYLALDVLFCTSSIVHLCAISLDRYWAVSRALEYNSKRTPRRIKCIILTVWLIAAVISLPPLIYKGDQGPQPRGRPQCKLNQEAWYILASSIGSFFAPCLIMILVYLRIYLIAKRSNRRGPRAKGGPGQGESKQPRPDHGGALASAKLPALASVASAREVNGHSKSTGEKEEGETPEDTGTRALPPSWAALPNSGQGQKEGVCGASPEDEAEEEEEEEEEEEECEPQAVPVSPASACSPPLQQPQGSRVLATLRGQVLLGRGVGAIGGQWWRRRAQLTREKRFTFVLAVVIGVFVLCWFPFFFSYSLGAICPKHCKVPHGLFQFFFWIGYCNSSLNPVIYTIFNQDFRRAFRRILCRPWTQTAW

[12] = test system: Mus musculus; assay: Antialzheimer activity in 5xFAD transgenic Alzheimer disease mouse model assessed as increase in SOD1 expression at 1 mg/kg/day by Western blot analysis
[13] = Permeability of compound by PAMPA-BBB assay; assay type: ADME
[14] = Displacement of [3H]clonidine from imidazoline I1 receptor low affinity site in rat hypothalamic membranes measured after 30 mins by liquid scintillation counting spectrometry; assay type: cell membranes, Hypothalamus, Membrane
[15] = test system: HL-60; assay: Cytotoxicity against human HL-60 cells at 100 uM by real time IncuCyte proliferation assay; assay type: cell-based; settings: hl-60, 100 µM
Procedure, shortened: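 Adherent lines (LN-229, Capan-1, HCT-116, NCI-H460) seeded at 500–1500 cells/well and treated after overnight attachment. Suspension lines (HL-60, K-562, Z-138, DND-41) seeded at 2500–5500 cells/well directly with compound. Highest concentration 100 μM; proliferation tracked by real-time IncuCyte imaging over 72 h at 37 °C.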

[16] = target: Cytochrome P450 2C9 (Homo sapiens, UniProt P11712); assay: Inhibition of CYP2C9 (unknown origin) at 10 uM; assay type: ADME
Procedure, shortened: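 Recombinant human CYP1A2, CYP2C9, CYP2C19, CYP2D6 and CYP3A4 (7-BFC or DBF as probe) were tested with probe substances and fluorescent detection, with test compound at 10 μM.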

[17] = Tmax in CD-1 mouse at 10 mg/kg, po measured after 24 hrs by HPLC/UV-VS analysis; assay type: ADME, organism-based; settings: in vivo
Procedure, shortened: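 Male CD1 mice (40–50 g, n = 3–4 per group) received a single 10 mg/kg dose. Plasma was taken at 15, 30, 45 and 60 min and 2, 3, 4, 5, 8 and 24 h. Drug was measured by HPLC-UV at 290 nm against a calibration of 0,025-5 μg/mL. Non-compartmental analysis used the mean curve: t1/2β = ln2/β from least-squares terminal slope; Tmax read directly.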

Sequence of Cytochrome P450 2C9 (P11712 whole entry): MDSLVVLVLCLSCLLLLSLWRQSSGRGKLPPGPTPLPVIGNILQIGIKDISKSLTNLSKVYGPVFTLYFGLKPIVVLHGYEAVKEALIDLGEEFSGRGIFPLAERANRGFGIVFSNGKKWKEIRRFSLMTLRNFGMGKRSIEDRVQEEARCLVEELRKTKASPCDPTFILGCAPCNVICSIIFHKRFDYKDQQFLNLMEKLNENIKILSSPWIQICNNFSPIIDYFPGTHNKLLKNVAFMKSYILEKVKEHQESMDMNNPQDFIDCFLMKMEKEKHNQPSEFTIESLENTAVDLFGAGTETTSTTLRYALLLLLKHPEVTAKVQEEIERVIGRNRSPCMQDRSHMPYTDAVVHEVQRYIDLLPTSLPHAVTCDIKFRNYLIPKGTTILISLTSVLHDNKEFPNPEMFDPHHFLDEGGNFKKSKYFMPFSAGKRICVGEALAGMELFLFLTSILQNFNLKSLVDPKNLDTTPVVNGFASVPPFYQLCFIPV

In the case of `Cl.c1ccc2oc(-c3ncc[nH]3)cc2c1`, the pKi [1] is reported as 8.17, the remaining at 6 h [2] is reported as 100% and the solubility [3] is reported as “Soluble”. For the same compound, the Activity [4] was 79%, the Activity [5] was “Active” and the Selectivity Index [6] was 3090. For the same compound, the remaining at 2 h [7] was 77%, the solubility [8] was “Soluble” and the pKi [9] was 6.45. The remaining at 1 h [10] was 58%, the pKi [11] was 3.18 and the Activity [12] was “Active”. For the same compound, the Papp [13] was 13.6 ×10⁻⁶ cm/s, the Ki [14] was 115 µM and the Activity [15] was “Non-Toxic”. The “inhibition (INH)” value [16] was “Not Active” and the Tmax [17] was 2 h.
